MC4R antagonist – MC4R antagonists of cAMP signaling, primary screen, cell-based, TR-FRET, antagonist arm of biased-ligand search | 360,000 compounds, 0.48% hits | MC4R-expressing cells, MTII-stimulated cAMP, LANCE TR-FRET | AID 540295, 2011 | inhibition, % at 6.5 µM;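 active means inhibition above its plate's cutoff, the mean of tested wells on that plate plus 3 SD, cut at about 29% in these data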;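 further: 0% = Melanotan II alone and 100% = Melanotan II plus saturating MCL0020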
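system = U2OS cells with stable human MC4R expression | also added = Melanotan II challenge after compound preincubation | dosing = one concentration, 6.5 µM nominal | incubation = compound 30 min, challenge 1 h, detection 1 h | measured by = TR-FRET with Eu-cAMP and labeled anti-cAMP, 671 nm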
MC4R ag barr – MC4R agonists recruiting beta-arrestin, primary screen, cell-based, luminescence, agonist arm of biased-ligand search; AID 540308, 2011; 360,000 compounds, 0.98% hits; Melanocortin receptor 4 (Homo sapiens), P32245; activation, % at 8.9 µM; U2OS MC4R beta-arrestin complementation; percent of melanotan II response, DMSO zero;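 active means activation above a per-plate cutoff, the mean activation of sample wells on that plate plus 3 SD, cut at about 8% in these data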
ABHD5-PLIN5 inh – ABHD5-PLIN5 interaction inhibitors, primary screen, cell lysate, split luciferase complementation, luminescence; Perilipin-5 (Homo sapiens) + 1-acylglycerol-3-phosphate O-acyltransferase ABHD5 (Homo …; Split G. princeps luciferase complementation, 4 h; inhibition, % at 4 µM; 360,000 compounds, 0.78% hits; AID 602281, 2012;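 active means inhibition above the mean inhibition across every tested compound plus 3 SD, cut at about 22% in these data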;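 further: 0% = DMSO only wells and the 100% control is not disclosed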
Target sequence (Q00G26 whole entry, looked up): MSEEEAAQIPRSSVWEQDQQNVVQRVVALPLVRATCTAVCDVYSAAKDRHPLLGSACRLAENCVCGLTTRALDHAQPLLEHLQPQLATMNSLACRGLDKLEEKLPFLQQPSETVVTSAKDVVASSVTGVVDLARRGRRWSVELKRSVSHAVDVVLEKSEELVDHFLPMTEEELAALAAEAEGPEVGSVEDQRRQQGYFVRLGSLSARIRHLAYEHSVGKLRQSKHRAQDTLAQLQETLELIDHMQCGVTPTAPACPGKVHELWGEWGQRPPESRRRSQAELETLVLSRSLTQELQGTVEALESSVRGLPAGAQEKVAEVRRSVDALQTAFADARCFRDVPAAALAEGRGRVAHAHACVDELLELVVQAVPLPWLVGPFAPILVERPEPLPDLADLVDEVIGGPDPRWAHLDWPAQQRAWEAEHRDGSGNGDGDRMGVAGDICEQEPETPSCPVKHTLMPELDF
Target sequence (Q8WTS1 whole entry, looked up): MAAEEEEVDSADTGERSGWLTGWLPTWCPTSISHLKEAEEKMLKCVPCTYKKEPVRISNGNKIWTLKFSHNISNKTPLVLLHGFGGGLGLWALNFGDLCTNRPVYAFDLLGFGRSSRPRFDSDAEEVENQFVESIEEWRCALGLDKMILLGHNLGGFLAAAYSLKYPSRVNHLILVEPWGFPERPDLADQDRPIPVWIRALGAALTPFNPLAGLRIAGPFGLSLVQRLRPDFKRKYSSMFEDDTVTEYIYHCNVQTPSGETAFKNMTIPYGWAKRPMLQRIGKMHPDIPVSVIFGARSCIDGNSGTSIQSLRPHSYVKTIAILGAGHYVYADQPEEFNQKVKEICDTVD
PfG6PD inh – PfG6PD enzyme inhibitors, primary screen, biochemical, fluorescence intensity, uHTS; glucose-6-phosphate dehydrogenase-6-phosphogluconolactonase (Plasmodium falciparum 3D7); PfGluPho enzyme, NADPH resazurin-diaphorase fluorescence; inhibition, % at 20 µM; 350,000 compounds, 0.78% hits; AID 504690, 2011;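 active means inhibition reaching at least a set limit at 20 µM in the primary screen, cut at about 59% in these data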;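 further: 0% = DMSO wells with substrate and 100% = DMSO wells lacking glucose-6-phosphate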
Beta2AR agonist – beta2AR agonists driving receptor internalization, primary screen, cell-based, FAP fluorogen, flow cytometry; Beta-2 adrenergic receptor (Homo sapiens), P07550; Am2.2-beta2AR cells; response, % (test concentration not listed); 340,000 compounds, 0.43% hits; AID 504454, 2011;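 active means response above a set limit, near 3 SD of response in nonfluorescent compounds, cut at about 42% in these data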
* marks the source's active call; other numbers are inactive results; x = no result shown. This is a sample that favours compounds with a hit; in the whole collection about 3% have one here.

SMILES	MC4R antagonist	MC4R ag barr	ABHD5-PLIN5 inh	PfG6PD inh	Beta2AR agonist
CC(C)CCSc1cc(NCCO)c([N+](=O)[O-])c2nonc12	4	-2	0	32	2
CC1Cc2cc(/C(O)=C3/C(=O)C(=O)N(CCN4CCOCC4)C3c3ccc([N+](=O)[O-])cc3)ccc2O1 (centres undefined)	5	-3	-6	9	-2
O=C(NCc1n[nH]c(=S)n1-c1ccc(Cl)c(Cl)c1)c1ccc(S(=O)(=O)N2CCOCC2)cc1	-4	-2	-3	32	-2
CCN(CC)CCCOC(=O)C1(c2ccccc2)CCCC1	3	0	6	-12	0
O=C(OCc1ccccc1)c1cnc(Cl)c(Cl)c1	26	1	-10	-6	1
COC(=O)c1cc(=O)nc2sc(-c3ccc(F)cc3)nn12	-1	1	9	59*	9
CN(C(=S)NC(=O)C12CC3CC(CC(C3)C1)C2)c1ccc(O)cc1	6	-1	-16	103*	16
CC(C)(C)c1nnc(N/N=C/c2ccc(Br)cc2)n(N)c1=O	3	3	-5	7	70*
COC(=O)CCC(=O)OC1(C)C(=O)C2=CN(CCc3c[nH]c4ccccc34)C(c3ccc(OC)cc3)=CC2=C(Br)C1=O (centres undefined)	6	1	-20	53	-3
CCc1ccc2c(c1)cc(CN(C(=S)Nc1cccc(C)c1)C1CC1)c1nnnn12	-10	13*	2	-16	8
Cc1ccc2nc(-c3ccc(Cl)cc3)c(CC3CCCCC3)n2c1	x	x	-9	x	x
CCC(Oc1cc(Cl)ccc1Cl)C(=O)NNC(=O)CCC(=O)O (centres undefined)	17	0	-2	-15	1
FC(F)(F)c1cc(Cl)c2nc(-c3ccco3)c(Cc3ccccc3C(F)(F)F)n2c1	x	x	51*	x	x
C=C(C(=O)c1ccccc1)C(C)C(=C)C(=O)c1ccccc1	-1	0	22*	-29	10
O=C(CCc1nnc2ccc(NCc3ccco3)nn12)N1CCN(c2ccccc2)CC1	-10	0	18	2	8
CCCCOc1ccc(Br)cc1/C(C)=N/NC1=NCCN1	-28	3	13	7	48*
COc1ccc(S(=O)(=O)NCc2ccco2)c2ccccc12	-7	3	23*	29	4
Cc1cccc2sc(NNC(=O)c3ccc(S(=O)(=O)N4CCc5ccccc5C4)cc3)nc12	8	0	23*	5	22
O=C(/C=C/c1cn(-c2ccccc2)nc1-c1cccnc1)c1ccco1	21	0	13	13	81*
COCc1cc(C)c(C#N)c(=S)[nH]1	2	0	-16	70*	4
CC1=C(C(=O)Nc2ccccc2)C(c2ccc(C)cc2)N=C(Nc2nc3ccccc3o2)N1 (centres undefined)	-5	9.9*	-11	-2	5
COc1ccc(C(C[N+](=O)[O-])c2c(-c3ccccc3)cc3ccccn23)c(OC)c1 (centres undefined)	-11	-4	41*	23	30
Cc1ccc(CC(=S)N2CCOCC2)cc1	10	-4	-3	47	3
CC(=O)N1c2ccc(S(=O)(=O)N3CCCC(C(=O)NCc4ccccc4)C3)cc2CC1C (centres undefined)	4	-1	0	15	11
COc1cccc(/C=N/NC(=O)c2ccc(N3CCCC3=O)cc2)c1	-7	0	2	2	-4
O=c1ccc(N=Nc2ccccc2)ccc1O	-1	-4	5	-42	10
Oc1ccc(C[C@H]2CN([C@@H](Cc3cccc(O)c3)CN3CCC[C@@H]3CN3C(=S)NC[C@@H]3Cc3ccccc3)C(=S)N2CC2CCCCC2)cc1	x	x	23*	x	x
CC1CCCC(C)N1CC(O)COc1c(F)cc(Br)cc1F (centres undefined)	10	5	3	-9	12

Assay outcomes (PubChem)
